Experiments:
[1] = target: Dual specificity tyrosine-phosphorylation-regulated kinase 1B (Homo sapiens, UniProt Q9Y463); experiment: Inhibition of recombinant full length human Dyrk1B expressed in Baculovirus expression system using KKISGRLSPIMTEQ as substrate in presence of ATP
HeLa [2] = experiment: Cytotoxicity against human HeLa cells assessed as cell viability at 1 uM by XTT assay; format: functional; details: read-out: Activity
[3] = Half life in human liver S9 fraction at 0.3 uM incubated up to 120 mins at 37 degC in presence of NADP+/UDPGA by LC-MS/MS analysis; format: ADME, subcellular
How it was run: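 Phase I and phase II metabolic stability was tested in S9 fraction from human liver homogenate. Samples were taken at several time points, and the remaining parent compound was quantified by LC-MS/MS to give a metabolic half-life.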

HeLa [4] = experiment: Cytotoxicity against human HeLa cells after 72 hrs by CellTiter-Blue assay; format: functional, cell-based
[5] = target: T1, Serine/threonine-protein kinase 17A (Homo sapiens) (UniProt Q9UEE5); experiment: Inhibition of recombinant human STK17A expressed in Baculovirus expression system at 2 uM by Lantha-Screen assay
T1 sequence (whole entry): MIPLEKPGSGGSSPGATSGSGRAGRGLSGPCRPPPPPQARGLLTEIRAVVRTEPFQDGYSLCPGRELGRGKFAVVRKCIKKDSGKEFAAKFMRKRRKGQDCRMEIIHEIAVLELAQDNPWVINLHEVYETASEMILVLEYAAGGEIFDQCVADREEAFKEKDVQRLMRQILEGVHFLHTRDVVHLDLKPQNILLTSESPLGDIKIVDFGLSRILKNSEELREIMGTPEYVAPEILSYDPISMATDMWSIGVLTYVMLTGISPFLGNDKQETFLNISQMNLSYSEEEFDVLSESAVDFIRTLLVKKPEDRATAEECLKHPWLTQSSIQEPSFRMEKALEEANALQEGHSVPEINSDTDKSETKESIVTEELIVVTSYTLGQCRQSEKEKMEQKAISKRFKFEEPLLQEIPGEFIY

[6] = target: T2, Dual specificity tyrosine-phosphorylation-regulated kinase 1A (Homo sapiens, UniProt Q13627); experiment: Inhibition of Dyrk1A in human HeLa cells transfected with GFP-SF3b1-NT assessed as decrease in SF3B1 phosphorylation at Thr434 after 18 hrs by Western blot analysis; format: cell-based
How it was run: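 HeLa cells were transiently transfected with a GFP-SF3b1 expression vector, then treated with compound. Read-out was phosphorylation of SF3b1 at Thr434, which serves as a marker of endogenous Dyrk1A activity in the cell.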

[7] = target: T2, Dual specificity tyrosine-phosphorylation-regulated kinase 1A; experiment: Inhibition of recombinant human Dyrk1A expressed in Baculovirus expression system by Z'-LYTE assay
[8] = target: Myosin light chain kinase 2, skeletal/cardiac muscle (Homo sapiens) (UniProt Q9H1R3); experiment: Inhibition of recombinant human MLCK2 expressed in Baculovirus expression system at 2 uM by Lantha-screen assay
[9] = target: Dual specificity protein kinase CLK1 (Homo sapiens, UniProt P49759); experiment: Inhibition of recombinant human Clk1 expressed in Escherichia coli at 2 uM by Z'-LYTE assay
[10] = target: T2, Dual specificity tyrosine-phosphorylation-regulated kinase 1A; experiment: Inhibition of recombinant human Dyrk1A expressed in Baculovirus expression system at 2 uM by Z'-LYTE assay
[11] = target: Serine/threonine-protein kinase pim-1 (Homo sapiens) (UniProt P11309); experiment: Inhibition of recombinant human PIM1 expressed in Baculovirus expression system at 2 uM by Z'-LYTE assay
[12] = target: Casein kinase I isoform delta (Homo sapiens) (UniProt P48730); experiment: Inhibition of recombinant human CK1delta expressed in Baculovirus expression system at 2 uM by Z'-LYTE assay
[13] = target: T3, Serine/threonine-protein kinase haspin (Homo sapiens, UniProt Q8TF76); experiment: Inhibition of recombinant human Haspin expressed in Baculovirus expression system by Adapta assay
T3 sequence (Q8TF76 whole entry): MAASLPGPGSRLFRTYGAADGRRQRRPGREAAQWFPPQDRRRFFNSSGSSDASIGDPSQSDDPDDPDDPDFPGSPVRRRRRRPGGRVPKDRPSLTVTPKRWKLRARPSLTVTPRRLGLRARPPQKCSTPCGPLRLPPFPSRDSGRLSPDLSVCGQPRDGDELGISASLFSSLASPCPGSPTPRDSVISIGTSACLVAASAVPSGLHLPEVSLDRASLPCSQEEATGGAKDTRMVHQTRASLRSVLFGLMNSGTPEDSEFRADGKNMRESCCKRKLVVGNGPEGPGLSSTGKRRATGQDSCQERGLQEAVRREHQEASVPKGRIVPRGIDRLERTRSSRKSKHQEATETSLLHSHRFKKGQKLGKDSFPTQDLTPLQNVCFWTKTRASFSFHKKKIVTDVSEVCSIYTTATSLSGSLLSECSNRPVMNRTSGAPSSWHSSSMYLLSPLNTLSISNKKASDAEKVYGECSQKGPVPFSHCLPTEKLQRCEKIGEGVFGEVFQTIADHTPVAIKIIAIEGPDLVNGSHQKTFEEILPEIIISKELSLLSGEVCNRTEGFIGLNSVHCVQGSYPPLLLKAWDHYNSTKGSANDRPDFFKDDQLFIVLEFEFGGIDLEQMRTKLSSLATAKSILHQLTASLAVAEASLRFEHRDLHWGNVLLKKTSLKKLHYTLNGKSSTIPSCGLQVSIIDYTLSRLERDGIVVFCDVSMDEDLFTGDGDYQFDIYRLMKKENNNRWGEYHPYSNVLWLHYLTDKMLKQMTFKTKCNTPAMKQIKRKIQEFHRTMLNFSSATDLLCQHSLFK

[14] = target: BDNF/NT-3 growth factors receptor (Homo sapiens) (UniProt Q16620); experiment: Inhibition of recombinant human TRKB expressed in Baculovirus expression system at 2 uM by Z'-LYTE assay
[15] = target: T2, Dual specificity tyrosine-phosphorylation-regulated kinase 1A; experiment: Inhibition of recombinant full length human Dyrk1A expressed in Baculovirus expression system using KKISGRLSPIMTEQ as substrate in presence of ATP
HeLa [16] = experiment: Cytotoxicity against human HeLa cells assessed as cell viability at 3 uM by XTT assay; format: functional; details: read-out: Activity
[17] = target: Cyclin-dependent kinase 5/CDK5 activator 1 (Homo sapiens) (UniProt Q00535+Q15078); experiment: Inhibition of recombinant human CDK5/p25 expressed in baculovirus expression system at 2 uM by Z'-LYTE assay
[18] = target: Dual specificity protein kinase CLK2 (Homo sapiens) (UniProt P49760); experiment: Inhibition of recombinant human Clk2 expressed in Baculovirus expression system at 2 uM by Z'-LYTE assay
[19] = target: T4, Dual specificity tyrosine-phosphorylation-regulated kinase 2 (Homo sapiens, UniProt Q92630); experiment: Inhibition of recombinant human Dyrk2 (unknown origin) at 2 uM by Lantha-screen assay
T4 sequence (Q92630 whole entry): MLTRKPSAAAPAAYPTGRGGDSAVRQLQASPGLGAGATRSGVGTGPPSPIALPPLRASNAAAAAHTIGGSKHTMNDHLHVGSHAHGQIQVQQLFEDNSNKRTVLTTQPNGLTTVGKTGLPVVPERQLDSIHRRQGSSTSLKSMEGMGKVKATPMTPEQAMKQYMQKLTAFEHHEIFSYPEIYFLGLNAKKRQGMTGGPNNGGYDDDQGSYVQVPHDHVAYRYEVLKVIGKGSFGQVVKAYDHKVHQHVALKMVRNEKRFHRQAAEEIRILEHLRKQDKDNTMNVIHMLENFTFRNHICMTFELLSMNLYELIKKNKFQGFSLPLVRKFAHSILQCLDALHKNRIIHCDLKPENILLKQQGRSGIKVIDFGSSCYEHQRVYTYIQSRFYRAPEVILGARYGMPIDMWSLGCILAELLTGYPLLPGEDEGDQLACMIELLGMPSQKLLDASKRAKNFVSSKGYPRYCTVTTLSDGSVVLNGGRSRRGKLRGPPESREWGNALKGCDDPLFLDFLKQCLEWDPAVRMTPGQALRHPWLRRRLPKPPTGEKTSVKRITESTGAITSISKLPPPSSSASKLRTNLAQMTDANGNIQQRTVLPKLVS

HeLa [20] = experiment: Cytotoxicity against human HeLa cells assessed as cell viability at 10 uM by XTT assay; format: functional; details: read-out: Activity
[21] = target: T5, Serine/threonine-protein kinase haspin (Homo sapiens) (UniProt Q8TF76); experiment: Inhibition of recombinant human Haspin expressed in Baculovirus expression system at 2 uM by Adapta assay
T5 sequence (whole entry): T3 sequence (Q8TF76 whole entry)

[22] = target: SRSF protein kinase 1 (Homo sapiens) (UniProt Q96SB4); experiment: Inhibition of recombinant human SRPK1 expressed in Baculovirus expression system at 2 uM by Z'-LYTE assay
[23] = target: Homeodomain-interacting protein kinase 1 (Homo sapiens) (UniProt Q86Z02); experiment: Inhibition of recombinant human HIPK1 expressed in Baculovirus expression system at 2 uM by Z'-LYTE assay
HeLa [24] = experiment: Cytotoxicity against human HeLa cells after 5 days by MTT assay; format: functional, cell-based; details: 120 h
[25] = Half life in Sprague-Dawley rat liver microsomes at 0.5 uM by LC-MS/MS analysis; format: ADME, microsome

Chain of Dual specificity tyrosine-phosphorylation-regulated kinase 1B (Q9Y463 whole entry): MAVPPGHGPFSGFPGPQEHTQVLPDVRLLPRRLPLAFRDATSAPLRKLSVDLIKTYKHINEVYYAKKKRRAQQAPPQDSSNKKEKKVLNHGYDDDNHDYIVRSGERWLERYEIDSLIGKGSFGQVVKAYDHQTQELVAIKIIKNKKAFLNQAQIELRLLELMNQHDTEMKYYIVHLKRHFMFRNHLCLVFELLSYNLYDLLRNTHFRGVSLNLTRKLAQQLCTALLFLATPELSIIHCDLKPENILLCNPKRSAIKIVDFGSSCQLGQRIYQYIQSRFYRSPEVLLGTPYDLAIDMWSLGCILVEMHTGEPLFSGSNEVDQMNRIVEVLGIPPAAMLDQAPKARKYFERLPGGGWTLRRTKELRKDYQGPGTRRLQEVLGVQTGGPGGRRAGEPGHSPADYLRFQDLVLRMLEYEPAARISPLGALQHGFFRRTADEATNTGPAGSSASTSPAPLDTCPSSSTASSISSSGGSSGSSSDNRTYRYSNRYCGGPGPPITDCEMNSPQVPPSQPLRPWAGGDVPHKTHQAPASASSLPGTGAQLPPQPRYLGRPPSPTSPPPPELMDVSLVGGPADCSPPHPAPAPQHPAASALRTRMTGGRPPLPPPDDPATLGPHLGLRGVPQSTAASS
Chain of Myosin light chain kinase 2, skeletal/cardiac muscle (Homo sapiens) (Q9H1R3 whole entry): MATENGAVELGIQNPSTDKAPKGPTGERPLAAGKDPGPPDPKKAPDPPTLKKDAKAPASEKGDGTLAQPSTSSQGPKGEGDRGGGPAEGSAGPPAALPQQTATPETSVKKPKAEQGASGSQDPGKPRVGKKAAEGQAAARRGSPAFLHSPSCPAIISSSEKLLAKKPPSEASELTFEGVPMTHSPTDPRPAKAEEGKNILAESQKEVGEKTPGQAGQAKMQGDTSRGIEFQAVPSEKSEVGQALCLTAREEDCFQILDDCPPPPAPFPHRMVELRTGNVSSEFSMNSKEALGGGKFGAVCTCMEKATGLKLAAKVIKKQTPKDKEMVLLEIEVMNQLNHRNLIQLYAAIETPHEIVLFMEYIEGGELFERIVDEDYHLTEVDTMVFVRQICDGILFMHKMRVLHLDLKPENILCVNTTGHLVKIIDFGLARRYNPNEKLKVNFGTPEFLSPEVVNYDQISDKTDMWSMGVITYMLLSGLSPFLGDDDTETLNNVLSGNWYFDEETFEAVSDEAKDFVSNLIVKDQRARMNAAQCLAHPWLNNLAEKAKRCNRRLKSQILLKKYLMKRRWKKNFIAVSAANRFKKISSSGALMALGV
Chain of SRSF protein kinase 1 (Homo sapiens) (Q96SB4 whole entry): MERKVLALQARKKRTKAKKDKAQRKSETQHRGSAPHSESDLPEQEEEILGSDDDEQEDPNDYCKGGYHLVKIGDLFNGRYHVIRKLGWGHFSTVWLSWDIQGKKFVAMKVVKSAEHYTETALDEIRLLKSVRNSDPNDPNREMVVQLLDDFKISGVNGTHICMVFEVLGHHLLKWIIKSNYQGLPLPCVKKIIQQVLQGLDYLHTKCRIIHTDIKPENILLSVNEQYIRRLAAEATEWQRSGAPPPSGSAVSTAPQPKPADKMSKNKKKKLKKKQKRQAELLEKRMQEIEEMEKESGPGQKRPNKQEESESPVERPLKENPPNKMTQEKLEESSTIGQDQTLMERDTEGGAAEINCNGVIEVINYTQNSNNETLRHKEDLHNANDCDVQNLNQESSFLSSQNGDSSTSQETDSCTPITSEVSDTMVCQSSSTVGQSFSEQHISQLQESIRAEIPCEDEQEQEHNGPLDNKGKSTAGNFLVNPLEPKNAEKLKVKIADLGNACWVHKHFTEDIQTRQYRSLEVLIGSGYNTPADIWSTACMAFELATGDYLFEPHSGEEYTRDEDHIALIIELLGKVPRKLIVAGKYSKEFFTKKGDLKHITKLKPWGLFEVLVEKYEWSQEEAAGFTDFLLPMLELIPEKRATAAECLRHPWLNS
Chain of Dual specificity protein kinase CLK1 (P49759 whole entry): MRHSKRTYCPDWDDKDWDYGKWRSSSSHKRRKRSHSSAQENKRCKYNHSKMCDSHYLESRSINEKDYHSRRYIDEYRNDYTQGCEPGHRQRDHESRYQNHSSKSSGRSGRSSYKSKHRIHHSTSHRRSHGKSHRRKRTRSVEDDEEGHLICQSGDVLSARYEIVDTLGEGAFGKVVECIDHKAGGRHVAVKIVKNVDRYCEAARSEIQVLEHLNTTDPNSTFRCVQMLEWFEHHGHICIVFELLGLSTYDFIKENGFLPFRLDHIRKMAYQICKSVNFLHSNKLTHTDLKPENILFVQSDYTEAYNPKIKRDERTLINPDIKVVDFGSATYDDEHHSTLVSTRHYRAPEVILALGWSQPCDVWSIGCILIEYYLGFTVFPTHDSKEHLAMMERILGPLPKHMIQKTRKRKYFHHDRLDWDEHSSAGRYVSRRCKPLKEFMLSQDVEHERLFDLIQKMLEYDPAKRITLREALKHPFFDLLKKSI
Chain of Cyclin-dependent kinase 5/CDK5 activator 1 (Homo sapiens) (Q00535 whole entry): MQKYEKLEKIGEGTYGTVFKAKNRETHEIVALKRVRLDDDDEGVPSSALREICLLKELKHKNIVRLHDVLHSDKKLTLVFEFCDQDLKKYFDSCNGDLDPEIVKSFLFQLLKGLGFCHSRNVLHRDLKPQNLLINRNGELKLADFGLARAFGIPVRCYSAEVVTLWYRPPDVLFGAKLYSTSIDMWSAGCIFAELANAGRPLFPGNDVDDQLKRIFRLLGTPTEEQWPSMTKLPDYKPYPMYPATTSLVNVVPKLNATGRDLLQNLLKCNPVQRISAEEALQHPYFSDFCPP
Chain of Cyclin-dependent kinase 5/CDK5 activator 1 (Homo sapiens) (Q15078 99-307 partner limits assumed): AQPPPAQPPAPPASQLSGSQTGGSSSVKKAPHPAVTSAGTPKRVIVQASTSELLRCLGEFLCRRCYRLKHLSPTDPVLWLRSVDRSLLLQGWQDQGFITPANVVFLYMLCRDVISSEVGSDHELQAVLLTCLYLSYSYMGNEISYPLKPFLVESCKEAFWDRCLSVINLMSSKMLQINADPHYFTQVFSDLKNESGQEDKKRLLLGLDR
Chain of Dual specificity protein kinase CLK2 (Homo sapiens) (P49760 whole entry, looked up): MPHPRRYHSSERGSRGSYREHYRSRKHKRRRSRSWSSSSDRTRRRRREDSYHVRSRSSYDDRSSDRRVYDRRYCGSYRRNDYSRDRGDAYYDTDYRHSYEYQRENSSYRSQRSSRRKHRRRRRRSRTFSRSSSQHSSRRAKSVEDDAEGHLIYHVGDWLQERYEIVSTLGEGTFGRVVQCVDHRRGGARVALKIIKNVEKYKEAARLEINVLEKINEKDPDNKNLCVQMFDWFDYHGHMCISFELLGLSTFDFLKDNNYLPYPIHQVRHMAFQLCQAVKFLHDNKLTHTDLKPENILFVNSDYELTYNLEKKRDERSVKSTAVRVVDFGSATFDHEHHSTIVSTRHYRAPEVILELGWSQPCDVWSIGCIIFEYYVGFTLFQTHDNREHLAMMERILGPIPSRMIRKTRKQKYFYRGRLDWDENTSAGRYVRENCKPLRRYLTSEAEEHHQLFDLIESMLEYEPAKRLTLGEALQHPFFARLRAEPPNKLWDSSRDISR
Chain of Serine/threonine-protein kinase pim-1 (Homo sapiens) (P11309 whole entry, looked up, canonical isoform): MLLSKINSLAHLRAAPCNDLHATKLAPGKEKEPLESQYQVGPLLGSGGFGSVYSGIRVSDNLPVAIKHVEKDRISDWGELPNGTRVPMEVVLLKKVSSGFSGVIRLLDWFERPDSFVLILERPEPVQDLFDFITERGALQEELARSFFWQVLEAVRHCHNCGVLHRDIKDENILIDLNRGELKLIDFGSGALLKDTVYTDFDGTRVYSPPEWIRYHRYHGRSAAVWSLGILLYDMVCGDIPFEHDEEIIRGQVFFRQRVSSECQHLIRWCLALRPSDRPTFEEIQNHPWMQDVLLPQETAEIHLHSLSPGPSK
Chain of BDNF/NT-3 growth factors receptor (Homo sapiens) (Q16620 32-822 limits assumed): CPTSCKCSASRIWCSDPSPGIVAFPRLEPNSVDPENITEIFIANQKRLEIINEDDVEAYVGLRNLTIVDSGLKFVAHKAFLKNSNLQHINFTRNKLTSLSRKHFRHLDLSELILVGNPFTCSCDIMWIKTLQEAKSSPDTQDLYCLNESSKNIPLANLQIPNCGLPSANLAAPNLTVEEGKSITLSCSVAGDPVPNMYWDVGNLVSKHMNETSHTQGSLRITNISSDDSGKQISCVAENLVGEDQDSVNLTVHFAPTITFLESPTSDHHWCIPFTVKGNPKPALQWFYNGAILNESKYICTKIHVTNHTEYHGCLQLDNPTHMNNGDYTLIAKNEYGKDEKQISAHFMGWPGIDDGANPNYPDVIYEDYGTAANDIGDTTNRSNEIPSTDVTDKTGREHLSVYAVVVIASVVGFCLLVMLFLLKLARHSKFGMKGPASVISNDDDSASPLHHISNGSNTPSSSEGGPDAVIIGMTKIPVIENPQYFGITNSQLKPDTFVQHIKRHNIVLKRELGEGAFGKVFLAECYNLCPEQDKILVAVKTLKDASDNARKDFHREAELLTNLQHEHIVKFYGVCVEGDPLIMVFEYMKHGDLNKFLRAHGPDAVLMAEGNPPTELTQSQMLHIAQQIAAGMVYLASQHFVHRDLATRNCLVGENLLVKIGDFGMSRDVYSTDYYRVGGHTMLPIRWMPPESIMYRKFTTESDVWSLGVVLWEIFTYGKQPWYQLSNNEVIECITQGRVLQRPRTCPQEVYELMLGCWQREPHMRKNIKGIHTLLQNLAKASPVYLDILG
Chain of Casein kinase I isoform delta (Homo sapiens) (P48730 whole entry, looked up, canonical isoform): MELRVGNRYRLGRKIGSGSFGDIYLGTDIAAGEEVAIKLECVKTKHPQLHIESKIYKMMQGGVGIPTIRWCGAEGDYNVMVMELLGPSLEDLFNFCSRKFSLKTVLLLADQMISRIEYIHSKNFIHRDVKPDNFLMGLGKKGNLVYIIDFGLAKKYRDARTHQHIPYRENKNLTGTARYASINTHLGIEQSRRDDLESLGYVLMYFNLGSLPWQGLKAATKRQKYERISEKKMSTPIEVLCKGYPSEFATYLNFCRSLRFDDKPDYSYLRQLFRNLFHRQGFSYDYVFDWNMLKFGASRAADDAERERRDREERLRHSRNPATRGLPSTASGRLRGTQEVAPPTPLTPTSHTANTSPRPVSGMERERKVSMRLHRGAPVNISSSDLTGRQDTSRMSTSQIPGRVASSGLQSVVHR

Nc1ccc(-c2cc(-c3cccnc3)cs2)cn1
IC50 [1]: 0.251 µM

O=C(Cc1ccccc1)Nc1cncc(-c2cc(-c3cccnc3)cs2)c1
IC50 [1]: 0.326 µM

Nc1cncc(-c2csc(-c3cccnc3)c2)c1
IC50 [1]: 0.13 µM

CN[C@@H]1C[C@H]2O[C@@](C)([C@@H]1OC)n1c3ccccc3c3c4c(c5c6ccccc6n2c5c31)C(=O)NC4 [STAUROSPORINE]
viability at 1 µM (HeLa [2]): 33%

Nc1cncc(-c2cc(-c3cccnc3)cs2)c1
IC50 [1]: 0.154 µM

O=C(Nc1cncc(-c2cc(-c3cccnc3)cs2)c1)c1c(F)cc(F)cc1F
IC50 [1]: 0.298 µM
half-life at 0.3 µM [3]: 2.05 h

Oc1ccc(-c2nc3ccc4[nH]ncc4c3c3c2CCCC3)c(F)c1
IC50 (HeLa [4]): 4.8 µM

O=C(Cc1ccc(F)cc1)Nc1cncc(-c2cc(-c3cccnc3)cs2)c1
inhibition [5]: 60%
IC50 [6]: 0.079 µM
IC50 [7]: 0.0143 µM
inhibition [8]: 9.8%
inhibition at 2 µM [9]: 40%
inhibition [10]: 87%
inhibition [11]: 8%
inhibition [12]: 4%
IC50 [13]: 0.036 µM
inhibition [14]: 10%
IC50 [15]: 0.0143 µM
viability at 3 µM (HeLa [16]): 97%
inhibition [17]: 0%
IC50 [1]: 0.383 µM
inhibition [18]: 19%
inhibition at 2 µM [19]: 40%
viability at 1 µM (HeLa [2]): 99%
viability at 10 µM (HeLa [20]): 88%
half-life at 0.3 µM [3]: 1.97 h
inhibition [21]: 95%
inhibition [22]: 2%
inhibition [23]: 0%

COc1ccc2c(c1)[nH]c1c(C)nccc12 [HARMINE]
IC50 (HeLa [24]): 8 µM

c1cncc(-c2cc(-c3cncs3)cs2)c1
half-life at 0.5 µM [25]: 0.45 h

C[C@]12CC[C@H]3[C@@H](CCC4=CC(=O)CC[C@@]43C)[C@@H]1CC[C@@H]2O [TESTOSTERONE]
half-life at 0.3 µM [3]: 0.142 h
